The results in this text go back to ChEMBL document CHEMBL1909531, “Mitochondrial respiration inhibitors suppress protein translation and hypoxic signaling via the hyperphosphorylation and inactivation of translation initiation factor eIF2α and elongation factor eEF2” (J Nat Prod, 2011).

Structures are written as SMILES. Activity calls are given as the source filed them. No cut-off for these calls is given here.

A word on the inhibition: it is the change of the read-out against control, counted positive when it falls. As a reminder, the IC50 is the concentration that gives 50% inhibition.

Test [1] has as its target Serine/threonine-protein kinase mTOR (Homo sapiens) (UniProt P42345). In words: Inhibition of mTOR in human T47D cells assessed as eEF2 hyperphosphorylation on Ser 56 at 0.1 to 1 uM after 30 mins by Western blotting. It is filed as cell-based. The essentials: (§1)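 0.8 × 10^6 cells per well exposed for 30 min at 37 °C, 5% CO2, in DMEM/F12 with 5% FBS. Cells washed with cold DPBS and lysed in modified RIPA (pH 7.6) with protease and phosphatase inhibitors. 40 µg protein run on 4–20% SDS-PAGE and blotted. Phospho-site-specific primary antibodies at 1:1,000, HRP anti-rabbit IgG, chemiluminescence on film.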

The target is the same in test [2]. In words: Inhibition of mTOR-mediated 4E-BP1 phosphorylation on Thr 37/46 in human T47D cells at 0.1 to 1 uM after 30 mins by Western blotting. The class given is cell-based. The essentials: as §1
On the technique in general: Immunoblotting shows a protein as a band on a membrane.

Test [3] concerns T47D. In words: Reduction in ATP level in human T47D cells after 72 hrs by HPLC-UV analysis. It is filed as functional, cell-based. The essentials: (§2)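 5 × 10^5 cells per well seeded in DMEM/F12 with 10% FBS. After 24 h, half the medium replaced with serum-free DMEM/F12 containing compound. After exposure, cells washed in cold DPBS and extracted with cold 0.4 M perchloric acid, then neutralized with K2CO3. ATP quantified by reversed-phase C18 HPLC-UV using 50 mM potassium phosphate pH 6.0/MeOH at 0.7 mL/min.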

Test [4] relates to T47D. In words: Inhibition of cellular respiration in human T47D cells assessed as rate of oxygen consumption at 0.001 to 0.1 uM. The class given is functional, cell-based. The essentials: (§3)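 Whole-cell oxygen consumption measured with a Clarke-type oxygen electrode during a concentration-response series. Cells in serum-free DMEM/F12 medium at 30 °C.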
Test [5] concerns the target Serine/threonine-protein kinase mTOR (Homo sapiens) (UniProt P42345). In words: Inhibition of mTORC1-mediated rpS6 phosphorylation on Ser 235/236 in human T47D cells at 0.1 to 1 uM after 30 mins by Western blotting. The class given is cell-based. The essentials: as §1
Test [6] concerns MDA-MB-231. In words: Inhibition of cellular respiration in human MDA-MB-231 cells assessed as rate of oxygen consumption. The class given is functional, cell-based. The essentials: as §3
Test [7] has as its system T47D. In words: Reduction in ATP level in human T47D cells at 0.01 to 0.1 uM after 72 hrs by HPLC-UV analysis. It is filed as functional, cell-based. The essentials: as §2
Test [8] has as its system T47D. In words: Antiproliferative activity against human T47D cells assessed as cell viability at 0.01 to 0.1 uM after 72 hrs by SRB assay. It is filed as functional. The essentials:
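T47D cells grown in DMEM/F12 with 10% FBS and penicillin/streptomycin, then exposed for 72 h in a parallel 96-well viability study. Cells fixed in the wells with no aspiration or wash, stained by sulforhodamine B, and read by OD. % inhibition = [1 − (OD treated/OD medium control)] × 100.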

Test [9] has as its system MDA-MB-231. Nature of the test: Reduction in ATP level in human MDA-MB-231 cells after 72 hrs by HPLC-UV analysis. It is filed as functional, cell-based. The essentials: as §2
The test system of test [10] is T47D. In words: Reduction in ATP level in human T47D cells after 48 hrs by HPLC-UV analysis. The class given is functional, cell-based. The essentials: as §2
In test [11] the test system is MDA-MB-231. Nature of the test: Reduction in ATP level in human MDA-MB-231 cells at 0.01 to 0.1 uM after 48 hrs by HPLC-UV analysis. It is filed as functional, cell-based. The essentials: as §2
Test [12] addresses Serine/threonine-protein kinase mTOR (Homo sapiens) (UniProt P42345). In words: Inhibition of mTOR-mediated eIF4E phosphorylation on Ser 209 in human MDA-MB-231 cells at 0.1 to 1 uM after 30 mins by Western blotting. It is filed as cell-based. In short, it runs like this:
as §1

Test [13] shares this target. Nature of the test: Inhibition of mTORC1-mediated eIF4E phosphorylation on Ser 209 in human T47D cells at 0.1 to 1 uM after 30 mins by Western blotting. The class given is cell-based. The essentials:
as §1

The target is the same in test [14]. Nature of the test: Inhibition of mTOR in human MDA-MB-231 cells assessed as eEF2 hyperphosphorylation on Ser 56 at 0.1 to 1 uM after 30 mins by Western blotting. The class given is cell-based. The essentials: as §1
For test [15] the target is unchanged. Nature of the test: Inhibition of mTOR-mediated rpS6 phosphorylation on Ser 235/236 in human MDA-MB-231 cells at 0.1 to 1 uM after 30 mins by Western blotting. It is filed as cell-based. In short, it runs like this: as §1
Test [16] shares this target. Nature of the test: Inhibition of mTOR in human MDA-MB-231 cells assessed as eIF2alpha hyperphosphorylation on Ser 51 at 0.1 to 1 uM after 30 mins by Western blotting. It is filed as cell-based. In short, it runs like this: as §1
Test [17] shares this target. In words: Inhibition of mTOR in human T47D cells assessed as eIF2alpha hyperphosphorylation on Ser 51 at 0.1 to 1 uM after 30 mins by Western blotting. It is filed as cell-based. The essentials: as §1
The target is the same in test [18]. Nature of the test: Inhibition of mTOR-mediated 4E-BP1 phosphorylation on Thr 37/46 in human MDA-MB-231 cells at 0.1 to 1 uM after 30 mins by Western blotting. It is filed as cell-based. The essentials: as §1
The target of test [19] is T1, Hypoxia inducible factors; HIF-1-alpha, HIF-2-alpha (Homo sapiens, UniProt Q16665+Q99814). Nature of the test: Inhibition of HIF1-mediated induction of secreted VEGF protein in hypoxia-stimulated human T47D cells at 0.3 uM after 16 hrs by ELISA. It is filed as cell-based. In general terms: An ELISA detects its analyte on a solid surface through an enzyme-linked reagent.

Test [20] concerns T47D. In words: Inhibition of HIF1beta protein accumulation under hypoxic condition in human T47D cells at 3 uM after 4 hrs by Western blot analysis. The class given is functional, cell-based.
Test [21] deals with T47D. Nature of the test: Antiproliferative activity against human T47D cells assessed as cell viability by SRB assay. The class given is functional, cell-based. In short, it runs like this:
(§4)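 Cells grown in DMEM/F12 with 10% FBS, penicillin and streptomycin; 96-well viability assay, 2-day or 6-day exposure, with medium (5% FBS) and compound renewed after 3 days in the 6-day study. Read by optical density; % inhibition = [1 − (ODtreated/ODcontrol)] × 100 versus medium control.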
On the technique in general: Sulforhodamine B stains cellular protein and so reports cell mass.

Test [22] relates to T47D. Nature of the test: Inhibition of HIF1alpha protein accumulation under hypoxic condition in human T47D cells at 3 uM after 4 hrs by Western blot analysis. The class given is functional, cell-based.
For test [23], the target named is T1, Hypoxia inducible factors; HIF-1-alpha, HIF-2-alpha. In words: Inhibition of HIF1-mediated induction of secreted VEGF protein in hypoxia-stimulated human T47D cells at 3 uM after 16 hrs by ELISA. The class given is cell-based.
The target is the same in test [24]. Nature of the test: Inhibition of HIF1-mediated induction of cellular VEGF protein in hypoxia-stimulated human T47D cells at 0.3 uM after 16 hrs by ELISA. It is filed as cell-based.
The subject of test [25] is T47D. Nature of the test: Ratio of IC50 for 1, 10-phenanthroline-induced HIF1 activation in human T47D cells to IC50 for hypoxia-induced HIF1 activation in human T47D cells. It is filed as cell-based.
Test [26] has as its system MDA-MB-231. Nature of the test: Antiproliferative activity against human MDA-MB-231 cells assessed as cell viability by SRB assay. It is filed as functional, cell-based. In short, it runs like this: as §4
The test system of test [27] is T47D. In words: Inhibition of 1, 10-phenanthroline-induced HIF1beta protein accumulation in human T47D cells at 3 uM after 4 hrs by Western blot analysis. It is filed as functional, cell-based.
Test [28] has as its target T1, Hypoxia inducible factors; HIF-1-alpha, HIF-2-alpha. In words: Inhibition of HIF1-mediated induction of Glut-1 mRNA expression in human T47D cells at 3 uM after 16 hrs by RT-PCR analysis under normoxic condition. It is filed as cell-based.
In test [29] the test system is T47D. In words: Inhibition of cellular respiration in human T47D cells at 1 uM by oxygen consumption assay. It is filed as functional. The essentials: (§5)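 Oxygen consumption of intact T47D cells measured with a Clark-type electrode, in serum-free DMEM/F12 at 30 °C.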
Test [30] deals with T1, Hypoxia inducible factors; HIF-1-alpha, HIF-2-alpha. In words: Inhibition of HIF1-mediated induction of VEGF mRNA expression in human T47D cells at 3 uM after 16 hrs by RT-PCR analysis under normoxic condition. It is filed as cell-based.
Test [31] has the same target. In words: Inhibition of HIF1-mediated induction of secreted VEGF protein in human T47D cells at 3 uM after 16 hrs by ELISA under normoxic condition. It is filed as cell-based.
For test [32], the system named is T47D. In words: Inhibition of cellular respiration in human T47D cell at 0.03 to 1 uM by oxygen consumption assay. The class given is functional, cell-based. In short, it runs like this:
as §5

The target of test [33] is T1, Hypoxia inducible factors; HIF-1-alpha, HIF-2-alpha. In words: Inhibition of HIF1-mediated induction of VEGF mRNA expression in hypoxia-stimulated human T47D cells at 0.3 to 3 uM after 16 hrs by RT-PCR analysis. It is filed as cell-based.
Test [34] has the same target. In words: Inhibition of HIF1-mediated induction of cellular VEGF protein in human T47D cells at 3 uM after 16 hrs by ELISA under normoxic condition. It is filed as cell-based.
The target is the same in test [35]. In words: Inhibition of HIF1-mediated induction of cellular VEGF protein in hypoxia-stimulated human T47D cells at 3 uM after 16 hrs by ELISA. It is filed as cell-based.
In test [36] the test system is T47D. In words: Inhibition of 1, 10-phenanthroline-induced HIF1alpha protein accumulation in human T47D cells at 3 uM after 4 hrs by Western blot analysis. It is filed as functional, cell-based.
Test [37] deals with T1, Hypoxia inducible factors; HIF-1-alpha, HIF-2-alpha. In words: Inhibition of 1, 10-phenanthroline-induced HIF1 activation in human T47D cells after 16 hrs by HRE3-TK-luciferase reporter gene assay. The class given is cell-based.
Test [38] has the same target. In words: Inhibition of HIF1-mediated induction of Glut-1 mRNA expression in hypoxia-stimulated human T47D cells at 0.3 to 3 uM after 16 hrs by RT-PCR analysis. It is filed as cell-based.
For test [39] the target is unchanged. In words: Inhibition of hypoxia-induced HIF1 activation in human T47D cells after 16 hrs by HRE3-TK-luciferase reporter gene assay. The class given is cell-based. In short, it runs like this: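 T47D cells carrying the pHRE3-TK-Luc reporter, grown in DMEM/F12 with 10% FBS; HIF-1 induced by hypoxia (1% O2). Activity reported as % inhibition of the induced control, calculated as [1 − (treated/control)] × 100.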

Test [40] deals with PC-3. Nature of the test: Antiproliferative activity against human PC3 cells assessed as cell viability by SRB assay. It is filed as functional, cell-based. In short, it runs like this: as §4

Turning to `C=C(C)[C@H]1Cc2c(ccc3c2O[C@@H]2COc4cc(OC)c(OC)cc4[C@@H]2C3=O)O1` [ROTENONE], the result in test [1], in test [7], in test [10], in test [11], in test [14] and in [16] was Active. Also, the inhibition result in test [2], in [5], in test [12], in [13], in test [15] and in test [18] was “inactive” in each case. For the same molecule, the Activity result in test [3] was “Dose-dependent effect”; in test [8] it was 50%; in test [9], “Dose-dependent effect”. For the same molecule, the inhibition result in test [4] and in test [17] was “Active” each time. Also, the inhibition entry in [6] is “Dose-dependent effect”.
Regarding `CC(C)=CC(=O)O[C@@H]1CC[C@]2(C)[C@H]3CC[C@]45C[C@]4(CC[C@@H]5[C@@H]4C[C@H]([C@@H]5OC5(C)C)OC4O)[C@]3(C)[C@H](O)C[C@H]2C1(C)C` (stereo not given in full) [SKIMMIAREPIN C], the inhibition result in test [19], in [22], in [23], in [24], in [33] and in [35] was “Active” throughout. Further, the inhibition entry in test [38] is “Active”. Moreover, the inhibition entry in [20], in [27], in test [28], in test [30], in test [31] and in test [34] was “inactive” each time. Further, the inhibition entry in [36] was “inactive”. Further, the result in test [21] and in [40] was Active. For the same molecule, in test [25], the Ratio IC50 is 80. Moreover, in [26], the outcome was inactive. In [29], this molecule had an inhibition at 1 µM of 75%. For the same molecule, the inhibition result in test [32] was “Dose-dependent effect”. The IC50 came out at 5600 nM in test [37] and 68 nM in test [39].
